Series [1] addresses T1, Aldehyde oxidase (Homo sapiens, UniProt Q06278).
T1 sequence (Q06278 whole entry): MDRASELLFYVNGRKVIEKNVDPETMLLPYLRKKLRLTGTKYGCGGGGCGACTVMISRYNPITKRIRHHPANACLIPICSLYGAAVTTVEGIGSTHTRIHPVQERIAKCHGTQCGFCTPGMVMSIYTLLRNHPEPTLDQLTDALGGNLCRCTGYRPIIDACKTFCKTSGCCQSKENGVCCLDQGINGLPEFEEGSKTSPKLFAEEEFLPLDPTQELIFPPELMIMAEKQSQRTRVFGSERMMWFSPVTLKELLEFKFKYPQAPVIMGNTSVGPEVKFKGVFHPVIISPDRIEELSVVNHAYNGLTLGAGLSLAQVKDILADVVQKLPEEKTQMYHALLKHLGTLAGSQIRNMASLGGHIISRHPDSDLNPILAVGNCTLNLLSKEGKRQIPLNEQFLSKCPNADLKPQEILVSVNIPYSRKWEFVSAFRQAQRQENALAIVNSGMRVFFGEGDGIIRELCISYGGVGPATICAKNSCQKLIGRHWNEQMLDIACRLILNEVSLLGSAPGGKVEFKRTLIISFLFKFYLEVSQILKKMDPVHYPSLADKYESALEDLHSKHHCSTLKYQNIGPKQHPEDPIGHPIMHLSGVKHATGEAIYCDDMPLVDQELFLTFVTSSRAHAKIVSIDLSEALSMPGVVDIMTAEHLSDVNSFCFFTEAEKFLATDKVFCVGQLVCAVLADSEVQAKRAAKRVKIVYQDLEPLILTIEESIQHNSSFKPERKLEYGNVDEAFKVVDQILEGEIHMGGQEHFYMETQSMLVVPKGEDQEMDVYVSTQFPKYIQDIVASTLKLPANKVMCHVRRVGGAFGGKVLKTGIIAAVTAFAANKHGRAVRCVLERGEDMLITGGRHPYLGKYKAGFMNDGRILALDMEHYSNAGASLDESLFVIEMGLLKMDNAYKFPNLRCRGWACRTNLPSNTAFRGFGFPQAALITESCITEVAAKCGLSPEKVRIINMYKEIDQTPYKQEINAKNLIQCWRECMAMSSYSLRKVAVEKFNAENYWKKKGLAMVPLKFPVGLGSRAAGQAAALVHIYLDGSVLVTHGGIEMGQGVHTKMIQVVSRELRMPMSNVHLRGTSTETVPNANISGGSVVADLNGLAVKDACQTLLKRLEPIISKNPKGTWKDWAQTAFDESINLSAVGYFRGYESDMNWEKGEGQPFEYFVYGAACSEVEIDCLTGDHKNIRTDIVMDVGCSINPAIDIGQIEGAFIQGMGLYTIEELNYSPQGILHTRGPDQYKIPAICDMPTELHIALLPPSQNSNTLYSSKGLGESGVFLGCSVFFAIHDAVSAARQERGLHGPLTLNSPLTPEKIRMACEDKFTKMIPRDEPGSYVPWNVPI
The series can be described thus: Drug metabolism in human liver cytosol assessed as AOX-mediated oxidative metabolite formation by measuring decrease in the liquid chromatography-mass spectrometry peak at 10 uM after 30 min by UPLC/Q-TOF MS analysis. The series is classed as ADME. As to conditions: 0.5 h. In outline:
(§1)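 Pooled human liver cytosol, 0.5 mg/mL protein, in 100 mM potassium phosphate pH 7.4; 3 min preincubation at 37 °C, then 10 μM substrate (final; DMSO 0.1% v/v). Quenched after 30 min with equal volume ice-cold acetonitrile, centrifuged, supernatant run by UPLC/Q-TOF MS in positive ion mode. Controls without substrate or with inactivated enzyme; duplicate incubations.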

The target in series [2] is T1, Aldehyde oxidase. The series can be described thus: Drug metabolism in human liver cytosol assessed as AOX-mediated 2-fluoro-N-methyl-4-(3-oxo-7-(quinolin-7-ylmethyl)-3,4-dihydroimidazo[1,2-b][1,2,4]triazin-2-yl)benzamide metabolite formation by measuring LC-MS peak area of the metabolite at 10 uM after 30 mins in presence of menadione by UPLC/Q-TOF MS analysis. It counts as ADME. The note with it: 0.5 h. In a few lines: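 Human liver cytosol (0.5 mg/mL protein) in 100 mM phosphate buffer preincubated 10 min at 37 °C with 100 μM menadione (DMSO 0.2% v/v final), then 10 μM substrate (final) added. Stopped at 30 min with equal volume ice-cold acetonitrile; metabolites detected by UPLC/Q-TOF MS. Inhibitor-free controls run alongside; duplicate incubations.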

Series [3] in a line: Retention time of the compound by UPLC/Q-TOF MS analysis. In a few lines:
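HSS T3 column (1.8 μm, 100 × 2.1 mm) at 45 °C, 0.4 mL/min. Mobile phase: 5 mM ammonium acetate with 0.1% formic acid (A) and acetonitrile (B). Gradient 10% B for 1 min, to 65% B over 6 min, to 99% B over 0.5 min, held 1.5 min, back to 10% B. Positive-ion Q-TOF detection, m/z 80–1000.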

The target of series [4] is T1, Aldehyde oxidase. The series can be described thus: Drug metabolism in human liver cytosol assessed as AOX-mediated 2-fluoro-N-methyl-4-(3-oxo-7-(quinolin-7-ylmethyl)-3,4-dihydroimidazo[1,2-b][1,2,4]triazin-2-yl)benzamide metabolite formation by measuring LC-MS peak area of the metabolite at 10 uM after 30 min by UPLC/Q-TOF MS analysis. The series is classed as ADME. The note with it: 0.5 h. In outline: as §1

Series [5] addresses T1, Aldehyde oxidase. In words: Drug level in human liver cytosol treated with capmatinib assessed as AOX-mediated metabolite formation at 10 uM after 30 min by UPLC/Q-TOF MS analysis. The note with it: 0.5 h. It counts as ADME. In outline:
as §1

In series [6] the target is T1, Aldehyde oxidase. In words: Drug metabolism in human liver cytosol assessed as as AOX-mediated quinolone group metabolism at 10 uM after 30 mins by UPLC/Q-TOF MS analysis. The series is classed as ADME. The note with it: 0.5 h. In outline: as §1

Regarding `Cn1cc(-c2ccc3ncc(Cc4ccc5ncccc5c4)n3n2)cn1`, the Drug metabolism entry at Aldehyde oxidase [1] is on record as “Metabolite_Detected”. With `CNC(=O)c1ccc(-c2nn3c(Cc4ccc5ncccc5c4)cnc3[nH]c2=O)cc1F`, the Drug metabolism at Aldehyde oxidase [2] is reported as 3220; at Aldehyde oxidase [4], 136000; on Aldehyde oxidase [5], “Metabolite_Detected”. Besides, the Retention time in series [3] was found to be 3.63 min.

As for `CNC(=O)c1ccc(-c2cnc3ncc(Cc4ccc5ncccc5c4)n3n2)cc1F` [CAPMATINIB], the Drug metabolism result at Aldehyde oxidase [1] is listed as “Metabolite_Detected”. As for `Cn1cc(-c2ccc3nnc(C(F)(F)c4ccc5ncccc5c4)n3n2)cn1` [JNJ-38877605], the Drug metabolism entry on Aldehyde oxidase [6] is on record as “Metabolite_Detected”. Turning to `OCCn1cc(-c2cnc3nnn(Cc4ccc5ncccc5c4)c3n2)cn1` [PF-04217903], the Drug metabolism entry on Aldehyde oxidase [1] and on Aldehyde oxidase [6] was “Metabolite_Detected” each time. With `Cn1cc(-c2ccc3nnc(Sc4ccc5ncccc5c4)n3n2)cn1` [SGX-523], the Drug metabolism result at Aldehyde oxidase [6] is listed as “Metabolite_Detected”.

The values are drawn from ChEMBL document CHEMBL4049400, “Aldehyde Oxidase Mediated Metabolism in Drug-like Molecules: A Combined Computational and Experimental Study” (J Med Chem, 2017).
